≈ marks a conversion by molar mass, not a printed value. Calls of active or inactive are those of the source. The rule behind the calls is not given here.
Key:
[1] = tested on: Enterococcus faecalis; assay: Antibacterial activity against Enterococcus faecalis ATCC 29212 by broth microdilution method; format: functional
In short: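 MICs by CLSI M07-A7 broth microdilution in cation-adjusted Mueller-Hinton medium. For S. pneumoniae the medium was supplemented with 5% lysed horse blood. CLSI quality control strains were run alongside as appropriate.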

[2] = tested on: Streptococcus pneumoniae; assay: Antibacterial activity against Streptococcus pneumoniae isolate OC7376 assessed as log reduction in bacterial growth at 4 times MIC measured at 24 hrs by time-kill assay; format: functional
In short: (§1)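 Drug was diluted from 50× stocks made in water or acidified water. Samples were taken at 6 and 24 h and serially diluted onto TSA-5% sheep blood plates. Plates were incubated 20–24 h at 37°C in 5% CO2 before counting CFU. Log10 titer change is given relative to the starting inoculum.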

[3] = tested on: Streptococcus pneumoniae; assay: Antibacterial activity against Streptococcus pneumoniae isolate OC6585 assessed as log reduction in bacterial growth at 2 times MIC measured at 24 hrs by time-kill assay; format: functional; in short: as §1
[4] = tested on: Streptococcus pneumoniae; assay: Antibacterial activity against Streptococcus pneumoniae isolate OC7368 assessed as log reduction in bacterial growth at 4 times MIC measured at 24 hrs by time-kill assay; format: functional; in short: as §1
[5] = tested on: Staphylococcus aureus; assay: Antibacterial activity against methicillin-resistant Staphylococcus aureus isolate OC4222 harboring gyrA S84L and parC S80F mutant gene assessed as log reduction in bacterial growth at 4 times MIC measured at 24 hrs by time-kill assay; format: functional
In short: (§2)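 Overnight MRSA cultures were diluted into fresh cation-adjusted Mueller-Hinton broth to about 5 × 10^6 CFU/ml. […] Samples were plated serially diluted on trypticase soy agar, and CFU were counted after 20-24 h at 37°C. Value is the log10 decrease at 24 h from the starting inoculum; detection limit 100 CFU.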

[6] = tested on: Enterobacter cloacae; assay: Antibacterial activity against Enterobacter cloacae by broth microdilution method; format: functional
[7] = tested on: Staphylococcus aureus; assay: Antibacterial activity against methicillin-resistant Staphylococcus aureus isolate OC8525 harboring wild type quinolone resistance-determining region assessed as log reduction in bacterial growth at 2 times MIC measured at 24 hrs by time-kill assay; format: functional; in short: as §2
[8] = tested on: Streptococcus pneumoniae; assay: Antibacterial activity against Streptococcus pneumoniae isolate OC7376 assessed as log reduction in bacterial growth at 2 times MIC measured at 24 hrs by time-kill assay; format: functional; in short: as §1
[9] = tested on: Streptococcus pneumoniae; assay: Antibacterial activity against Streptococcus pneumoniae isolate OC7368 assessed as log reduction in bacterial growth at 4 times MIC measured at 6 hrs by time-kill assay; format: functional; in short: as §1
[10] = tested on: Streptococcus pneumoniae; assay: Antibacterial activity against multidrug resistant Streptococcus pneumoniae by broth microdilution method; format: functional, organism-based
In short: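 CLSI M07-A7 broth microdilution MIC in cation-adjusted Mueller-Hinton medium. For S. pneumoniae the medium was supplemented with 5% lysed horse blood. CLSI quality-control strains were included as appropriate.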

[11] = tested on: Streptococcus pneumoniae; assay: Antibacterial activity against Streptococcus pneumoniae isolate OC6585 by broth microdilution method; format: functional
In short: (§3)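 CLSI M07-A7 broth microdilution MIC. Medium was cation-adjusted Mueller-Hinton broth. For S. pneumoniae it was Mueller-Hinton supplemented with 5% lysed horse blood. CLSI quality-control strains were included as appropriate.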

[12] = tested on: Staphylococcus aureus; assay: Antibacterial activity against methicillin-resistant Staphylococcus aureus isolate OC12501 assessed as log reduction in bacterial growth at 4 times MIC measured at 24 hrs by time-kill assay; format: functional; in short: as §2
[13] = tested on: Streptococcus pneumoniae; assay: Antibacterial activity against Streptococcus pneumoniae isolate OC6608 by broth microdilution method; format: functional; in short: as §3
[14] = tested on: Streptococcus pneumoniae; assay: Antibacterial activity against Streptococcus pneumoniae isolate OC6610 assessed as log reduction in bacterial growth at 4 times MIC measured at 24 hrs by time-kill assay; format: functional; in short: as §1

Q: What does the source list for `COc1c(N2CCC/C(=C(\F)CN)C2)c(F)cc2c(=O)c(C(=O)O)cn(C3CC3)c12` [ACORAFLOXACIN]?
A: MIC50 [1]: 0.06 µg/mL (≈ 0.143 µM); MIC90 [1]: 0.5 µg/mL (≈ 1.19 µM); deltalog10CFU/ml [2]: 6.3; deltalog10CFU/ml [3]: 6.6; deltalog10CFU/ml [4]: 6.9; deltalog10CFU/ml [5]: 4.2; MIC50 [6]: 0.12 µg/mL (≈ 0.286 µM); MIC90 [6]: 0.12 µg/mL (≈ 0.286 µM); deltalog10CFU/ml [7]: 5.1; deltalog10CFU/ml [8]: 6.8; deltalog10CFU/ml [9]: 3.7; Activity [10]: Active; MIC [11]: 0.25 µg/mL (≈ 0.596 µM); deltalog10CFU/ml [12]: 6.2; MIC [13]: 0.06 µg/mL (≈ 0.143 µM); deltalog10CFU/ml [14]: 6.9

Source: ChEMBL document CHEMBL1255444, “In vitro antibacterial activities of JNJ-Q2, a new broad-spectrum fluoroquinolone” (Antimicrob Agents Chemother, 2010)
